# Bioassay records deposited in PubChem BioAssay by several laboratories.
# This is a sample that favours compounds with a hit; in the whole collection about 2.4% have one here.
# HSV replic up – enhancers of HSV replication in host cells, fold increase, host cell viability; HSV replication augmentation in cells; AID 1956, 2009; 220,000 tested, 0.005% active; maximum fold increase; in the data active = maximum fold increase above about 1.5; inconclusive = no clear call, values can overlap the other calls; tested in PC3 cells
# bCat nuc transl – modulators of beta-catenin nuclear translocation, primary screen, imaging, HeLa cells, immunofluorescence, high-content. 190,000 tested, 0.3% active. nuclear translocation activity, % at 5 µM. AID 1665, 2009;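 active = nuclear translocation activity above 50% at 5 µM, with a well cell count of 50 or more; inconclusive = wells under 50 cells across six images, flagged as toxic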;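 note: per-cell ratio of nuclear to cytoplasmic median beta-catenin stain intensity; plate controls were DMSO negative control for no effect and GSK-3 inhibitor IX positive control for full effect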
#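 Assay system: human HeLa cells, native beta-catenin; doses: 5 µM primary, 0.02–20 µM confirmation; incubation: compound treatment 24 h, 37°C, 5% CO2; technique: fluorescence imaging of beta-catenin antibody stain plus DAPI; measure: % activation, nuclear-to-cytoplasmic median beta-catenin signal ratio per cell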
# ROMK mod – ROMK potassium channel modulators, primary screen, cell-based, thallium flux, MLSMR library. ATP-sensitive inward rectifier potassium channel 1 (Homo sapiens), P48048. Tet-inducible ROMK, thallium flux fluorescence; actives lie on both sides. B-score at 10 µM. 130,000 tested, 2% active. AID 1918, 2009;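 active = signal ratio slope over the read window, or its plate-corrected B-score, at least 3 SD from the plate mean, either direction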;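 note: B-score of the F/F0 ratio slope over 7 to 12 s after thallium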
# Target sequence (P48048 whole entry, looked up): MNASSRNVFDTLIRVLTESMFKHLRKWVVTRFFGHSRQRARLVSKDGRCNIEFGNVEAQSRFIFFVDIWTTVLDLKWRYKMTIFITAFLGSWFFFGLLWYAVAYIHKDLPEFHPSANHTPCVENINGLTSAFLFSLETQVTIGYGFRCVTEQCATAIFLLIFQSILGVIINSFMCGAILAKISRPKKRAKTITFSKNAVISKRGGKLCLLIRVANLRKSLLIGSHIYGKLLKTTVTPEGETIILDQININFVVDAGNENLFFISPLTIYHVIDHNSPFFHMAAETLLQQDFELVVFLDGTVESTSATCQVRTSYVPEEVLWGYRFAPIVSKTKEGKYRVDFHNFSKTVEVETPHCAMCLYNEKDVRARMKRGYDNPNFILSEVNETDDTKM
# MT stabilizer – microtubule stabilizers in HeLa cells, primary screen, imaging, high-content imaging | HeLa tubulin immunostaining HCS, 24 h; share of cells brighter than vehicle mean+2SD | AID 2205, 2009 | % tubulin-high responders, % at 10 µM | 200,000 tested, 0.83% active;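 active = plate Z-score above 3 for both tubulin-high and condensed-nucleus cell shares, with cell loss under 80%, at 10 µM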;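 note: anti alpha tubulin signal scored within the nucleus-defined area of each cell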
# INS promoter inh – inhibitors of insulin promoter-driven GFP, primary screen, imaging, TRM-6 cells (human fetal islet line), eGFP reporter, cell count; inhibition, % at 2 µM; 130,000 tested, 0.9% active; AID 1273, 2008; reporter expression induced with tamoxifen;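 active = inhibition above the mean plus 3 SD, with well images judged a real hit on visual review, cut at about 60% in these data, passing the limit was not always enough; inconclusive = inhibition over the cutoff but images rejected on review; inactive = inhibition not above the cutoff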
# ROMK retest – ROMK channel modulator hit retest, confirmation, cell-based, thallium flux, duplicate, resupplied hits; 3,000 tested, 54% active; AID 1917, 2009; shares compounds with ROMK mod; normalized thallium flux (F/F0 slope) at 10 µM; fluorescence ratio; hits give low values;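 active = Flux at 10 µM at least 3 SD below or above vehicle control mean in one or both replicates; inconclusive = no clear call, values can overlap the other calls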
# An asterisk follows results filed as active; i = inactive; ? = inconclusive; / = not tested or not shown.
SMILES,HSV replic up,bCat nuc transl,ROMK mod,MT stabilizer,INS promoter inh,ROMK retest
Cc1ccccc1-n1sc2cc(F)ccc2c1=O,i,0.8,-4.71*,1.8,-123.5,0.0567*
Cc1ccc(C(=O)CN(C(=O)c2ccc(Cl)c(Cl)c2)N2C(=O)C3C4C=CC(C4)C3C2=O)cc1 (stereo unspecified),i,0.7,/,3.2,/,/
CCCn1c(=S)[nH]c2cc(C(=O)N3CCCC(C(=O)OCC)C3)ccc2c1=O (stereo unspecified),i,/,-3.23*,3.7,-100.0,0.0597*
CC(=O)Nc1cc(C(=O)NCCN2CCN(Cc3ccccc3)CC2)ccc1Sc1ccc(C)cc1,i,-0.5,-1.53,1.6,/,/
O=c1c2ccccc2sn1-c1nccs1,i,-2.6,-3.71*,3.8,38.9,0.0709
Cc1cc(=O)[nH]c(SCC(=O)OCc2ccccc2)c1C#N,i,1.9,2.71,1.5,/,/
CC1=C(C)CS(=O)N(S(=O)(=O)c2ccccc2)C1 (stereo unspecified),i,-1.3,-5.49*,1.2,29.2,0.0471*
COc1ccccc1OCCCCN1CCN(c2ccccc2OC)CC1,i,/,/,5.0,28.6,/
CCc1sc(C(=O)Nc2ccccc2N2CCOCC2)cc1C,i,-1.9,-2.64*,5.8,25.0,0.064*
COc1cc2c(cc1OC)CN(c1nc(CN3CCOCC3)nc3sc4c(c13)CCCC4)CC2,i,1.3,-2.38,3.5,23.3,/
O=C(N=Nc1c(O)[nH]c2ccc(Cl)cc12)c1cc(-c2cccs2)nc2ccccc12,i,/,0.277,2.4,5.4,/
Cc1ccnc(NC(=O)CCC(=O)N(CC(=O)NC(C)(C)C)c2ccc(F)c(Cl)c2)c1,i,-0.3,-0.209,0.6,/,/
Cn1nc(C(C)(C)C)cc1NC(=O)Nc1ccc(Cl)cc1,i,0.2,/,/,/,/
O=C(CSc1nc(-c2ccco2)cc(C(F)(F)F)n1)Nc1ccc(C(=O)N2CCOCC2)cc1,i,-5.4,/,2.7,-31.0,/
COc1ccc(C(=O)Nc2ccnc(-c3cccnc3)n2)cc1,i,-2.4,4.37*,1.6,15.4,0.104*
Cc1ccc(-n2cc(CNC(C)c3cnn(C)c3)c(-c3ccc(F)cc3)n2)cc1 (stereo unspecified),i,1.2,-2.65*,1.0,-34.8,0.0508*
CN(Cc1ccccc1NS(=O)(=O)c1ccc2ccccc2c1)C1CCCCC1,i,-4.2,-2.93*,2.5,-73.3,?
COc1ccccc1Oc1ccc(S(=O)(=O)N2CCOCC2)cc1S(=O)(=O)N1CCOCC1,i,-1.6,/,1.9,-183.3,/
Cc1c(C(=O)N/N=C/C(C)C)[nH]c2ccc([N+](=O)[O-])cc12,i,-0.5,-0.85,2.5,56.2,/
CCSc1ncc(CO)c(N)n1,i,-1.2,/,/,/,/
CC(=O)NN1C(=O)/C(=C\c2ccc(Br)o2)SC1=S,i,-1.2,-4.14*,7.2,-64.3,0.0551*
Cc1cc(N2CCN(c3nc4ccccc4s3)CC2)n2ncnc2n1,i,1.2,/,2.2,45.2,0.0642*
O=C1CSC(c2cccc([N+](=O)[O-])c2)N1C1CC2CCC1C2 (stereo unspecified),i,-0.8,/,/,/,/
COc1ccc(CN(C)Cc2nc(Cc3cccc(F)c3)no2)c2cccnc12,i,0.8,-1.59*,3.2,/,?
COc1ccc([C@H]2[C@H](C(=O)OC(C)(C)C)N3N=Cc4ccccc4C3C23C(=O)c2ccccc2C3=O)cc1OC (stereo partly specified),i,-2.0,/,2.7,-43.3,/
SMILES,HSV replic up,bCat nuc transl,ROMK mod,MT stabilizer,INS promoter inh,ROMK retest
COc1ccc(-n2c(C(C)n3nc(C)c([N+](=O)[O-])c3C)n[nH]c2=S)cc1 (stereo unspecified),i,-2.9,/,3.4,i,/
CCOc1ccc(C(=O)Nc2ccc3c(c2)OCCO3)cc1[N+](=O)[O-],i,/,-3.33*,4.5,0.0,0.0803
NC(=O)c1cnn(-c2ccc3ccccc3c2)c1N,i,-2.8,0.685,2.1,/,/
Cc1c(C(=O)NCC2CCCO2)cccc1[N+](=O)[O-] (stereo unspecified),i,-2.2,-0.673,3.6,/,/
Fc1cccc(CN2CCN(Cc3nc(CCc4ccccc4)no3)CC2)c1,i,-0.8,/,3.8,/,/
Cc1ccc(NC(=S)c2nc3ccccc3[nH]2)c(C)c1,i,-4.3,1.22,4.0,66.7,/
CC/C(=N\NC(=O)c1ccc(-c2ccccc2)cc1)C12CC3CC(CC(C3)C1)C2,i,-2.5,-0.51,1.3,/,/
O=C(CN1C(=O)NC2(CCCC2)C1=O)N1CCc2ccccc2C1,i,1.5,2.22*,2.1,/,0.0869
C=CCn1c(SCC(=O)Nc2cc3oc4ccccc4c3cc2OC)nnc1-c1cnccn1,i,-1.5,/,5.4,33.3,0.0651*
O=C(Nc1cc(S(=O)(=O)N2CCCCC2)ccc1O)c1ccccc1NS(=O)(=O)c1ccc(F)cc1,i,0.1,3.31*,4.4,-43.3,0.0892
Cc1cc(N2CCN(C(c3ccccc3)c3ccccc3)CC2)n2ncnc2n1,i,-0.7,1.54*,6.1,13.3,?
CCOC(=O)C1=C(C)NC2=C(C(=O)CC(C)(C)C2)C1c1coc2ccccc2c1=O (stereo unspecified),i,0.5,0.000215,3.3,-447.1,/
CCN(CC)S(=O)(=O)c1ccc(C(=O)N2CCCCC2)cc1,i,-0.5,/,2.5,46.7,/
N#CC1=C(SCC(=O)NC23CC4CC(CC(C4)C2)C3)NC(=O)C(C#N)C12CCCCC2 (stereo unspecified),i,-3.2,-3.69*,3.3,42.9,0.0569*
Cc1nc(NC(=O)c2cccnc2)ccc1Br,i,-0.6,/,2.4,-9.3,0.0793
COc1cc(/C=N/NS(=O)(=O)c2ccc3ccccc3c2)ccc1OCc1ccc(C(=O)O)cc1,i,1.2,/,/,/,/
CCC(C)(C)NC(=O)C(c1cccn1C)N(C(=O)Cn1nnc2ccccc21)c1ccc(OC)cc1OC (stereo unspecified),i,1.8,-3.55*,2.0,-169.8,0.0511*
COc1ccccc1N1CCN(CCCCCCOc2ccc(F)cc2)CC1,i,-3.0,-4.5*,5.7,-28.6,0.0383*
NC(=O)c1sc2nccc(Nc3ccccc3)c2c1N,i,/,/,5.1,-26.3,0.0598*
COC(=O)/C=C1/SC(=NC(=O)c2ccc(F)cc2)NC1=O,i,-1.3,/,/,/,0.0484*
C=C(C)CSc1nc2sc3c(c2c(=O)n1C1CCCCC1)CCN(C)C3,i,1.4,/,/,/,0.0645*
CCOC(=O)c1cc(-c2ccc(C)cc2)n(CCC(=O)N2CCN(c3ccccn3)CC2)c1C,i,/,/,1.5,24.0,/
